Measured values from ChEMBL document CHEMBL4706718, “1,2,4-Oxadiazole-Bearing Pyrazoles as Metabolically Stable Modulators of Store-Operated Calcium Entry” (ACS Med Chem Lett, 2021).
Calls of active or inactive are those of the source. No cut-off for these calls is given here.

Key:
[1] = Stability in CD-1 mouse liver S9 fraction assessed as parent compound remaining at 50 uM measured after 60 mins by HPLC-UV analysis; format: ADME, subcellular; settings: read-out: Stabilty
Procedure, shortened: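 Incubated in mouse liver MLS9 fraction supplemented with NADPH. Residual parent substrate measured after 1 h. Three independent experiments, mean ± SEM.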

HEK [2] = experiment: Inhibition of SOCE channel in tBhQ-treated HEK cells assessed as reduction in calcium entry by measuring residual activity at 10 uM preincubated for 600 secs followed by calcium addition by Fura-2 AM by fluorescence microscopic analysis relative to control; format: cell-based; settings: Homo sapiens, time 600.0 sec
Procedure, shortened: (§1)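 HEK cells; intracellular Ca2+ stores emptied with tBhQ (50 μM) in the presence of compound at 10 μM. After 600 s, Ca2+ added and intracellular Ca2+ followed by Fura-2 fluorescence microscopy. SOCE given as percent activity vs control; peak amplitude, AUC and slope of the Ca2+ rise evaluated. Traces average 200 cells over three independent experiments; Mann–Whitney U test vs control.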

[3] = Stability in CD-1 mouse liver microsomes assessed as parent compound remaining at 50 uM measured after 60 mins by HPLC-UV analysis; format: ADME, Microsome; settings: read-out: Stabilty
HEK [4] = experiment: Activation of SOCE channel in […] assessed as increase in calcium entry in resting cells at 10 uM […] by Fura-2 AM by fluorescence microscopic analysis; format: cell-based; settings: Homo sapiens
[5] = Cytotoxicity against HEK cells assessed as cell viability at 10 uM measured after 24 hrs by MTT assay relative to control; format: cell-based; settings: human, read-out: Activity
Procedure, shortened: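 MTT viability assay in HEK cells with compound at 10 μM.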

HEK [6] = experiment: Activation of SOCE channel in tBhQ-treated HEK cells assessed as increase in AUC of calcium entry at 10 uM preincubated for 600 secs followed by calcium addition by Fura-2 AM by fluorescence microscopic analysis; format: cell-based; settings: Homo sapiens, filed as activator, time 600.0 sec; procedure, shortened: as §1

For `Cc1noc(-c2cnn(-c3ccc(NC(=O)c4ccc([N+](=O)[O-])cc4)cc3)c2C(F)(F)F)n1`, which remaining at 1 h, 50 µM [1] is on record?
Its remaining at 1 h, 50 µM is over 99%.

With `CCCC(C)OC(=O)c1cnn(-c2ccc(-n3cc(-c4cccc(C(=O)O)c4)nn3)cc2)c1C(F)(F)F` (stereo not drawn) as the molecule, how does the remaining at 1 h, 50 µM [1] read?
The remaining at 1 h, 50 µM was 74%.

Which remaining at 1 h, 50 µM [1] does the source give for `CCOC(=O)c1cnn(-c2ccc(NC(=O)C(Cl)=C(Cl)Cl)cc2)c1C(F)(F)F` here?
The remaining at 1 h, 50 µM was 43%.

Which Activity (HEK [2]) does the source give for `Cc1noc(-c2cnn(-c3ccc(NC(=O)c4ccco4)cc3)c2C(F)(F)F)n1` here?
Its Activity is 61.1%.

With `Cc1noc(-c2cnn(-c3ccc(NC(=O)c4c(C)noc4C)cc3)c2C(F)(F)F)n1` as the molecule, how does the remaining at 1 h, 50 µM [1] read?
The remaining at 1 h, 50 µM was 99%.

With `Cc1noc(-c2cnn(-c3ccc(NC(=O)c4c(F)cccc4F)cc3)c2C(F)(F)F)n1` as the molecule, how does the remaining at 1 h, 50 µM [1] read?
The remaining at 1 h, 50 µM was over 99%.

For `COc1ccc(OC)c(-c2ccc(NC(=O)c3ccncc3F)cc2)c1`, which remaining at 1 h, 50 µM [3] is on record?
The remaining at 1 h, 50 µM was 15%.

With `CCCCCC(=O)Nc1ccc(-n2ncc(-c3nc(C)no3)c2C(F)(F)F)cc1` as the molecule, how does the remaining at 1 h, 50 µM [1] read?
The remaining at 1 h, 50 µM was 91%.

And the Activity (HEK [4])?
The Activity was “inactive”.

What about the viability at 24 h, 10 µM [5] of the same molecule?
Its viability at 24 h, 10 µM is 88.5%.

And the Activity (HEK [6])?
The Activity was “Active”.

Which remaining at 1 h, 50 µM [1] does the source give for `Cc1noc(-c2cnn(-c3ccc(NC(=O)c4ccc(C#N)c(F)c4)cc3)c2C(F)(F)F)n1` here?
The remaining at 1 h, 50 µM was 73%.

For `Cc1ccc(S(=O)(=O)Nc2ccc(-n3ncc(-c4nc(C)no4)c3C(F)(F)F)cc2)cc1`, which remaining at 1 h, 50 µM [1] is on record?
Its remaining at 1 h, 50 µM is 76%.
